Experimental data as given in PubChem BioAssay.
Records with an inconclusive call do not appear. Calls of active or inactive are those of the source.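 How the source made its calls, unless noted: active means growth inhibition above 25% in both replicates, a cutoff set 3 SD above the mean; inconclusive means above 25% in only one replicate; inactive means the rest.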

Columns and labels:
[1] = OD615 S. cerevisiae growth inhibition, permissive medium, pilot counter-assay, permissive growth control for S. cerevisiae lifespan shortening project (AID 705); settings: OD615, 24 h, at 10 µM, stronger effect = higher value
Outline: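 System: engineered DeaD yeast; Medium: permissive raffinose/galactose medium; Compound dosing: 10 µM single dose, 0.25% DMSO; Incubation: 4 h cell pre-growth, 24 h exposure at 30 °C; Technique: OD at 615 nm; Evaluation: growth inhibition from lowered OD615 after 24 h.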

[2] = Restrictive medium S. cerevisiae growth inhibition, OD615, pilot screen of yeast lifespan reduction project, restrictive growth control (AID 706;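 active means growth inhibition above a set limit, 3 SD over mean compound inhibition, in both replicates, cut at about 43% in these data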;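 further: modified DeaD lifespan yeast strain shifted to restrictive glucose medium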); settings: OD615, 48 h, at 10 µM, stronger effect = higher value
Outline: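 Material: modified S. cerevisiae; buffer or medium: CSMM-D glucose medium; doses: one concentration, 10 µM final, 0.25% DMSO; incubation: 48 h compound exposure at 30 °C; detection: optical density at 615 nm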

[3] = viability gain of MRP-1-high H69AR cells under doxorubicin, pilot screen, MRP-1 activator project, CellTiter-Glo, duplicate (AID 807;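 active means viability increase at or above a cutoff of the median across tested compounds plus 3 SD, cut at about 8.5% in these data, passing the limit was not always enough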;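 further: compound pretreatment 18-22 h then 72 h combined with doxorubicin; 0% = doxorubicin alone and 100% = vehicle without doxorubicin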); settings: H69AR viability with doxorubicin, CellTiter-Glo luminescence; at 10 µM; stronger effect = higher value
[4] = growth suppression of beta-catenin knockout HCT116, pilot screen, human colon tumor cells (AID 823;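 active means cell viability at or below a set limit in both duplicate runs, the limit being the all-compound median minus 4 SD, cut at about 23% in these data, passing the limit was not always enough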;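 further: 0% = wells killed by 20 µM Hyamine and 100% = untreated DMSO cell wells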); settings: CellTiter-Glo, 60 h, at 10 µM, stronger effect = lower value
[5] = growth suppression of PTEN-deleted HCT116, pilot screen, cell-based, HCT116 clonal line, CellTiter-Glo (AID 824;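 active means viability at or below 27.92% in each of two runs, the all-compound median minus 4 SD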;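 further: 0% = 20 µM Hyamine control and 100% = vehicle cell control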); settings: 60 h, at 10 µM, stronger effect = lower value
[6] = inhibitors of the yeast RAM network, pilot screen, dse1pr::URA3 reporter, 5-FOA selection (AID 869;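 active means inhibition over a set limit, the all-compound mean plus 3 SD, in both replicate runs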;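 further: 0% = DMSO wells with no growth and 100% = 10 µM 1-NA-PP1 with full growth; RAM network block rescues cells from 5-FOA so hits raise OD615 growth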); settings: S. cerevisiae dse1pr::URA3 5-FOA growth, OD615, 2 d; at 10 µM; stronger effect = higher value; strain carries analog-sensitive mutant Cbk1 kinase
[7] = RAM signaling pathway blockade in yeast – S. cerevisiae, Pdr1DBD-CYC8 efflux-inhibited sensitized strain, primary screen (AID 1298;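 active means RAM network inhibition above 8.4% in each of two replicates, 3 SD over the compound average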;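 further: 0% = DMSO untreated cells without growth and 100% = 10 µM 1-NA-PP1 full growth; higher means more yeast growth rescued from 5-FOA killing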); settings: S. cerevisiae cbk1-as DSE1-URA3 strain, 5-FOA growth OD615, 2 d; at 50 µM; stronger effect = higher value

COc1ccccc1CNC(=O)Cn1cc2c(n1)CCCC2
inactive: growth inhibition [1] -6.06% | growth inhibition [2] -7.73% | viability [4] 107% | viability [5] 101% | inhibition [6] 0.685% | RAM network inhibition [7] 3.05%
active: viability increase [3] 13.7%

Cc1noc(C)c1S(=O)(=O)N(CC(=O)Nc1ccc2c(c1)OCO2)c1ccc(C(C)C)cc1
inactive: growth inhibition [1] -5.59% | growth inhibition [2] -3.17% | viability increase [3] -3.69% | viability [4] 96.4% | viability [5] 93.5% | inhibition [6] 2.64% | RAM network inhibition [7] -0.06%

COC(=O)c1ccc(Nc2cc(C)nc3nc(C)nn23)cc1
inactive: growth inhibition [1] -10.5% | growth inhibition [2] -4.57% | viability increase [3] -2.65% | viability [4] 97.3% | viability [5] 94.6% | inhibition [6] 1.67% | RAM network inhibition [7] 0.77%

COc1cc(OC)c(C2Oc3nc(SC)nnc3-c3ccccc3N2C(C)=O)cc1OC (configuration not stated)
inactive: growth inhibition [1] 4.06% | growth inhibition [2] -0.66% | viability increase [3] -4.95% | viability [4] 108% | viability [5] 108% | inhibition [6] 3.23% | RAM network inhibition [7] 1.75%

Cc1cccc(NC(=O)CN2C(=O)COc3ccc(Cl)cc32)c1C
inactive: growth inhibition [1] -3.47% | growth inhibition [2] -2.44% | viability increase [3] -0.9% | viability [4] 87.5% | viability [5] 85.8% | inhibition [6] 2.24% | RAM network inhibition [7] 4.67%

C=CCSc1nnc(CSc2nc3sc4c(c3c(=O)[nH]2)CCCC4)n1-c1ccccc1
inactive: growth inhibition [1] 9.19% | growth inhibition [2] 37.7% | viability increase [3] 0.54% | viability [4] 93.2% | viability [5] 91.2% | inhibition [6] 1.42% | RAM network inhibition [7] 11%

O=C(CC1Oc2ccccc2NC1=O)NC1CC1 (configuration not stated)
inactive: growth inhibition [1] -1.45% | growth inhibition [2] -2.85% | viability increase [3] 0.91% | viability [4] 108% | viability [5] 93.5% | inhibition [6] 3.03% | RAM network inhibition [7] -0.05%

CN(C)Cc1cc(C(C)(C)C)c(O)c(C(C)(C)C)c1
inactive: growth inhibition [1] -3.78% | growth inhibition [2] -4.33% | viability increase [3] -2.61% | viability [4] 97.2% | viability [5] 101% | inhibition [6] 0.92% | RAM network inhibition [7] 5.72%

O=C(CS(=O)(=O)c1cn(Cc2ccccc2Cl)c2ccccc12)N1CCOCC1
inactive: growth inhibition [1] -3.44% | growth inhibition [2] 2.78% | viability increase [3] -4.39% | viability [4] 79% | viability [5] 76% | inhibition [6] 3.23% | RAM network inhibition [7] 5.08%

O=C(NCc1ccc(F)cc1)c1cnc2n(c1=O)CCS2
inactive: growth inhibition [1] -2.45% | growth inhibition [2] -2.23% | viability increase [3] 2.85% | viability [4] 101% | viability [5] 102% | inhibition [6] 0.54% | RAM network inhibition [7] -0.84%

O=C(c1cccc(F)c1)N1CCN=C1SCc1cccnc1
inactive: growth inhibition [1] -2.18% | growth inhibition [2] 8.84% | viability increase [3] -0.35% | viability [4] 102% | viability [5] 96.3% | inhibition [6] 0.32% | RAM network inhibition [7] 0.89%

COc1cc(OC)cc(-c2nc(-c3ccc(Br)cc3)no2)c1
inactive: growth inhibition [1] -13.6% | growth inhibition [2] -13.2% | viability increase [3] 1.86% | viability [4] 94% | viability [5] 89.2% | inhibition [6] 3.5% | RAM network inhibition [7] 8.01%

COCCNC(=O)CN1C(=O)CSc2cc(S(=O)(=O)N3CCCCCC3)ccc21
inactive: growth inhibition [1] -5.04% | growth inhibition [2] -4.12% | viability increase [3] -1.52% | viability [4] 98.9% | viability [5] 109% | inhibition [6] 2.73% | RAM network inhibition [7] -0.32%

O=C(O)c1cc(Cl)c(Cl)cc1C(=O)N1CCOCC1
inactive: growth inhibition [1] -26.1% | growth inhibition [2] -13.7% | viability increase [3] -0.17% | viability [4] 94% | viability [5] 89.5% | inhibition [6] 1.38% | RAM network inhibition [7] 1.67%

CCCOc1ccc(C2c3c(oc4cc(C)c(C)cc4c3=O)C(=O)N2CCCN2CCOCC2)cc1 (configuration not stated)
inactive: growth inhibition [1] 8% | growth inhibition [2] 1.72% | viability increase [3] -2.28% | viability [4] 81.9% | viability [5] 89% | inhibition [6] 0.075% | RAM network inhibition [7] 0.73%

c1nc2nc3c(c(N4CCOCC4)n2n1)CCCC3
inactive: growth inhibition [1] -6.33% | growth inhibition [2] 11.4% | viability increase [3] -1.47% | viability [4] 103% | viability [5] 99.7% | inhibition [6] 0.645% | RAM network inhibition [7] 0.44%
